From ChEMBL document CHEMBL1142540, “Novel piperidinylpyrimidine derivatives as inhibitors of HIV-1 LTR activation” (Bioorg Med Chem, 2008)

Key:
[1] = Inhibition of HIV1 LTR-driven CAT gene expression in PMA-stimulated human JURKAT cells; format: cell-based; conditions: Human immunodeficiency virus 1, Jurkat
Procedure, shortened: (§1)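 Jurkat cells electroporated (140 V) with HIV-1 LTR-CAT plasmid p469 using DEAE-dextran and cultured 20 h. Cells then stimulated with PMA 10 ng/ml in presence of compound for 24 h at 37 °C, lysed by freeze-thaw.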

[2] = system: Jurkat; assay: Inhibition of HIV1 LTR-driven CAT gene expression in PMA-stimulated human JURKAT cells at 5 uM; format: cell-based; conditions: Human immunodeficiency virus 1; procedure, shortened: as §1
[3] = system: Jurkat; assay: Cytotoxicity against human JURKAT cells; format: cell-based
Procedure, shortened: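 Cell number of treated Jurkat cells counted by Coulter counter to assess inhibition of proliferation.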

[4] = Inhibition of HIV1 LTR-driven CAT gene expression in Tat-stimulated human JURKAT cells; format: cell-based; conditions: Human immunodeficiency virus 1, Jurkat
Procedure, shortened: (§2)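 Jurkat cells co-electroporated (140 V) with LTR-CAT p469 plus pSV-Tat using DEAE-dextran, cultured 20 h, then treated with compound alone (no PMA) for 24 h at 37 °C.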

[5] = system: Jurkat; assay: Inhibition of HIV1 LTR-driven CAT gene expression in Tat-stimulated human JURKAT cells at 1 uM; format: cell-based; conditions: Human immunodeficiency virus 1; procedure, shortened: as §2
[6] = system: PBMC; assay: Inhibition of LPS-stimulated TNFalpha production in human PBMC; format: functional, cell-based
Procedure, shortened: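 Human PBMC from healthy donors isolated by Ficoll-Paque, seeded at 1×10^5 cells/well in RPMI 1640 with 10% heat-inactivated FBS and L-glutamine. Stimulated with LPS 0.1 ug/ml final, compound added at the same time (DMSO below 0.1%), 20 h; supernatants collected for TNF-α.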

[7] = Inhibition of HIV1 LTR-driven CAT gene expression in PMA-stimulated HEK293-27-2 cells assessed as […]; conditions: Human immunodeficiency virus 1
[8] = system: Peritoneal macrophage cell; assay: Inhibition of LPS-stimulated TNFalpha production in BALB/c mouse peritoneal macrophages by ELISA; format: functional, cell-based
Procedure, shortened: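 Thioglycolate-elicited peritoneal macrophages from 5-week-old female BALB/c mice, adherent cells at 2×10^5/well in MEM with 10% FBS. LPS 10 ug/ml final, added together with compound (DMSO below 0.1%), 20 h. Supernatant TNF-α measured by sandwich ELISA against recombinant mouse TNF-α standard curve, absorbance at 450 nm.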

[9] = Inhibition of Tat-induced HIV1 LTR transactivation; design: species or system Human immunodeficiency virus 1
Procedure, shortened: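 Jurkat cells electroporated at 140 V with HIV-1 LTR-CAT plasmid p469 (1 µg) plus pSV-Tat (0.5 µg) and DEAE-dextran, then cultured 20 h at 37 °C. Cells were exposed to compound without PMA for 24 h and lysed. Reported as % inhibition at 5 µM or IC50, single determination.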

[10] = Inhibition of Tat-induced HIV1 LTR transactivation in human HeLa cells assessed as CAT expression after 2 days; format: cell-based; conditions: Human immunodeficiency virus 1, HeLa, 48 h

Row | Compound | IC50 [1] | inhibition [2] | Activity [3] | other results
1 | CS(=O)(=O)c1ccc(Cc2cc(C3CCN(C(=O)c4ccc5c(c4)OCO5)CC3)nc(N)n2)cc1 | > 5000 nM | 37% | Non-toxic | –
2 | CSc1ccc(Cc2cc(C3CCN(C(=O)c4ccc5c(c4)OCO5)CC3)nc(N)n2)cc1 | 200 nM | – | Non-toxic | IC50 [4]: < 1000 nM; inhibition [5]: 57%
3 | COc1ccc(-c2cc(C3CCN(C(=O)c4ccc5c(c4)OCO5)CC3)nc(N)n2)cc1 | 1900 nM | – | Non-toxic | –
4 | Nc1nc(Cc2ccc(Br)cc2)cc(C2CCN(C(=O)c3ccc4c(c3)OCO4)CC2)n1 | 700 nM | – | Non-toxic | –
5 | Nc1nc(Cc2ccc(O)cc2)cc(C2CCN(C(=O)c3ccc4c(c3)OCO4)CC2)n1 | > 5000 nM | 36% | Non-toxic | –
6 | COc1ccc(Cc2cc(C3CCN(C(=O)c4ccc5c(c4)OCO5)CC3)nc(N)n2)cc1OC | 600 nM | – | Non-toxic | IC50 [6]: 3200 nM
7 | COc1ccc(Cc2cc(C3CCN(C(=O)c4ccc5c(c4)OCO5)CC3)n[nH]2)cc1 | > 5000 nM | 35% | Non-toxic | –
8 | CCCCCCCC(=O)N1CCC(c2cc(Cc3ccc(OC)cc3)nc(N)n2)CC1 | > 5000 nM | 19% | Non-toxic | –
9 | COc1ccc(-c2c(C)nc(N)nc2C2CCN(C(=O)c3ccc4c(c3)OCO4)CC2)cc1 | > 5000 nM | 31% | Non-toxic | –
10 | CC(=O)CCCCn1c(=O)c2c(ncn2C)n(C)c1=O [PENTOXIFYLLINE] | – | – | – | IC50 [7]: 500000 nM
11 | COc1ccc(Cc2cc(C3CCN(C(=O)c4ccc([N+](=O)[O-])cc4)CC3)nc(N)n2)cc1 | > 5000 nM | 23% | Non-toxic | IC50 [8]: 700 nM
12 | O=C1CN=C(c2ccc[nH]2)c2cc(Cl)ccc2N1 | – | – | – | IC50 [9]: 100 nM
13 | COc1ccc(Cc2cc(C3CCN(C(=O)c4ccc5c(c4)OCO5)CC3)nc(Cl)n2)cc1 | 700 nM | – | Non-toxic | –
14 | COc1ccc(Cc2cc(C3CCN(C(=O)c4ccc5c(c4)OCO5)CC3)no2)cc1 | > 5000 nM | 36% | Non-toxic | –
15 | COc1cccc(Cc2cc(C3CCN(C(=O)c4ccc5c(c4)OCO5)CC3)nc(N)n2)c1 | 300 nM | – | Non-toxic | IC50 [6]: 2700 nM
16 | Nc1nc(Cc2ccc(OCc3ccccc3)cc2)cc(C2CCN(C(=O)c3ccc4c(c3)OCO4)CC2)n1 | 1200 nM | – | Non-toxic | IC50 [4]: 2100 nM
17 | COc1ccc(Cc2cc(C3CCN(C(C)=O)CC3)nc(N)n2)cc1 | > 5000 nM | 0% | Non-toxic | –
18 | COc1ccc(Cc2cc(C3CCN(C(=O)c4ccc(OC)c(OC)c4)CC3)nc(N)n2)cc1 | > 5000 nM | 14% | Non-toxic | IC50 [8]: 900 nM
19 | Nc1nc(CCc2ccccc2)cc(C2CCN(C(=O)c3ccc4c(c3)OCO4)CC2)n1 | 2100 nM | – | Non-toxic | –
20 | COc1ccc(OC)c(Cc2cc(C3CCN(C(=O)c4ccc5c(c4)OCO5)CC3)nc(N)n2)c1 | 200 nM | – | Non-toxic | IC50 [4]: < 1000 nM; inhibition [5]: 58%; IC50 [6]: 7700 nM
21 | COc1ccc(Cc2cc(C3CCN(C(=O)c4ccc(OC)cc4)CC3)nc(N)n2)cc1 | > 5000 nM | -5% | Non-toxic | IC50 [8]: 500 nM
22 | COc1ccc(Cc2cc(C3CCN(C(=O)c4ccc5[nH]ccc5c4)CC3)nc(N)n2)cc1 | > 5000 nM | 1% | Non-toxic | –
23 | Nc1nc(Cc2ccccc2)cc(C2CCN(C(=O)c3ccc4c(c3)OCO4)CC2)n1 | 800 nM | – | Non-toxic | IC50 [6]: 3200 nM
24 | Nc1nc(Cc2ccc3c(c2)OCO3)cc(C2CCN(C(=O)c3ccc4c(c3)OCO4)CC2)n1 | 700 nM | – | Non-toxic | IC50 [6]: 3300 nM
25 | COc1ccc(Cc2cc(C3CCN(C(=O)c4ccc(Cl)c(Cl)c4)CC3)nc(N)n2)cc1 | > 5000 nM | 17% | Non-toxic | IC50 [8]: 700 nM
26 | COc1ccc(Cc2cc(C3CCN(C(=O)c4ccc5ocnc5c4)CC3)nc(N)n2)cc1 | > 5000 nM | -7% | Non-toxic | –

Row | Compound | IC50 [1] | inhibition [2] | Activity [3] | other results
27 | Nc1nc(C2CCN(C(=O)c3ccc4c(c3)OCO4)CC2)c2ccccc2n1 | 2600 nM | – | Non-toxic | –
28 | Nc1nc(-c2ccc(Cl)cc2)cc(C2CCN(C(=O)c3ccc4c(c3)OCO4)CC2)n1 | > 5000 nM | 42% | Non-toxic | –
29 | Cc1cc(C2CCN(C(=O)c3ccc4c(c3)OCO4)CC2)nc(N)n1 | > 5000 nM | 10% | Non-toxic | –
30 | COc1ccc(Cc2cc(C3CCN(C(=O)c4ccccc4)CC3)nc(N)n2)cc1 | > 5000 nM | 19% | Non-toxic | –
31 | COc1ccc(Cc2cc(C3CCN(C(=O)c4ccc5ncoc5c4)CC3)nc(N)n2)cc1 | > 5000 nM | -8% | Non-toxic | –
32 | COc1ccc(Cc2cc(C3CCN(C(=O)c4ccc(Cl)cc4)CC3)nc(N)n2)cc1 | > 5000 nM | 21% | Non-toxic | IC50 [8]: 600 nM
33 | COc1ccc(Cc2cc(C3CCN(Cc4ccc5c(c4)OCO5)CC3)nc(N)n2)cc1 | > 5000 nM | -2% | Non-toxic | –
34 | Nc1nc(-c2ccccc2)cc(C2CCN(C(=O)c3ccc4c(c3)OCO4)CC2)n1 | > 5000 nM | 47% | Non-toxic | –
35 | COc1ccc(Cc2cc(C3CCN(C(=O)c4ccc5c(c4)OCO5)CC3)on2)cc1 | > 5000 nM | 35% | Non-toxic | –
36 | C[S+]([O-])c1ccc(-c2nc(-c3ccc(F)cc3)c(-c3ccncc3)[nH]2)cc1 (configuration not stated) [SB-203580] | – | – | – | IC50 [10]: 100 nM
37 | COc1ccc(Cc2cc(C3CCN(C(=O)Cc4ccc(OC)c(OC)c4)CC3)nc(N)n2)cc1 | > 5000 nM | 7% | Non-toxic | –
38 | COc1ccc(Cc2cc(C3CCN(C(=O)Cc4ccc5c(c4)OCO5)CC3)nc(N)n2)cc1 | > 5000 nM | 16% | Non-toxic | –
39 | Cn1cc(C(=O)O)c(=O)c2cc(F)c(N3CC=C(c4ccccc4)CC3)c(C(F)(F)F)c21 [FLUOROQUINOLINE K37] | – | – | – | IC50 [10]: < 160 nM
40 | COc1ccc(Cc2cc(C3CCN(C(=O)c4ccc5ccoc5c4)CC3)nc(N)n2)cc1 | > 5000 nM | 2% | Non-toxic | –
41 | COc1ccc(Cc2cc(C3CCN(C(=O)c4ccc5c(c4)OCCO5)CC3)nc(N)n2)cc1 | > 5000 nM | 7% | Non-toxic | –
42 | COc1ccc(Cc2cc(C3CCN(C(=O)c4ccc5occc5c4)CC3)nc(N)n2)cc1 | > 5000 nM | 4% | Non-toxic | –
43 | COc1ccc(Cc2cc(C3CCN(C(=O)c4ccc5nsnc5c4)CC3)nc(N)n2)cc1 | > 5000 nM | 4% | Non-toxic | –
44 | COc1ccc(Cc2cc(C3CCN(C(=O)c4ccc5c(c4)OCO5)CC3)nc(N)n2)cc1 | 600 nM | 86% | Non-toxic | IC50 [8]: 600 nM; IC50 [4]: 4000 nM; IC50 [6]: 1900 nM
45 | COc1ccc(Cc2cc(C3CCN(C(=O)c4ccc5c(c4)OCO5)CC3)ncn2)cc1 | 500 nM | – | Non-toxic | –
46 | COc1ccc(Cc2cc(C3CCN(C(=O)c4cccc5c4OCO5)CC3)nc(N)n2)cc1 | > 5000 nM | 13% | Non-toxic | –
47 | COc1cc(Cc2cc(C3CCN(C(=O)c4ccc5c(c4)OCO5)CC3)nc(N)n2)cc(OC)c1 | 300 nM | – | Non-toxic | IC50 [4]: < 1000 nM; inhibition [5]: 56%; IC50 [6]: 3300 nM
48 | Nc1nc(Cc2ccc(Cl)cc2)cc(C2CCN(C(=O)c3ccc4c(c3)OCO4)CC2)n1 | 1300 nM | – | Non-toxic | IC50 [4]: 7100 nM; IC50 [6]: 13000 nM
49 | C[S+]([O-])c1ccc(Cc2cc(C3CCN(C(=O)c4ccc5c(c4)OCO5)CC3)nc(N)n2)cc1 (configuration not stated) | > 5000 nM | 27% | Non-toxic | –
50 | COc1ccc(Cc2cc(C3CCN(C(=O)c4ccc5c(c4)CCO5)CC3)nc(N)n2)cc1 | > 5000 nM | -8% | Non-toxic | –
51 | COc1ccc(Cc2cc(C3CCN(C(=O)c4ccc5c(c4)OCO5)CC3)nc(=O)[nH]2)cc1 | > 5000 nM | – | Non-toxic | –
